SENP1 FRET inh: human SENP1 catalytic domain inhibitors, primary screen, biochemical, FRET, uHTS. 360,000 compounds, 0.21% hits. recombinant SENP1 catalytic domain, CyPet-SUMO1-YPet FRET cleavage. Sentrin-specific protease 1 (Homo sapiens), Q9P0U3. inhibition, % at 10 µM;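 active means inhibition at least 30% at 10 µM, raw YFP signal under a set limit, fluorescence ratio 0.5 to 1.5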;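 further: 0% = enzyme with DMSO and 100% = no enzyme wells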
Target sequence (Q9P0U3 419-644 limits assumed): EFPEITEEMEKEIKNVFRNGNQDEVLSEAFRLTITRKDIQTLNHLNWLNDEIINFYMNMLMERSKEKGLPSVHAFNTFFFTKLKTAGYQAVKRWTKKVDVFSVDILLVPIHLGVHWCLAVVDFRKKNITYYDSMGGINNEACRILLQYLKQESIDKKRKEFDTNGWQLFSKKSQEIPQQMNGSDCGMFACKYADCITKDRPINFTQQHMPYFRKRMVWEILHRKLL
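Test system: recombinant human SENP1 catalytic domain, His6-tagged / Medium: pH 8 Tris buffer with EDTA, NaCl, BME, BSA, NP40, catalase / Also added: SUMO1 FRET substrate flanked by Cypet and Ypet, 25 nM / Times: 50 min reaction at room temperature / Signal: FRET, CFP and YFP emission / Control set: no-enzyme low control and enzyme-plus-DMSO high control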
Platelet DG rel: inhibitors of platelet dense granule secretion, primary screen, cell-based, MLPCN, human platelets | inhibition, %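 (compounds screened at 7.5 µM in platelet-rich plasma)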 | 300,000 compounds, 0.22% hits | human platelet-rich plasma, SFLLRN dense granule ATP release, luminescence;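 active means mean replicate score, as percent of positive control, at or above 50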
SENP7 inh: SENP7 protease inhibitors, primary screen, biochemical, luminescence, uHTS | 330,000 compounds, 1.5% hits | AID 434973, 2010 | inhibition, % at 5 µM | recombinant SENP7, Z-RLRGG-aminoluciferin luminescence, 40 min;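 active means inhibition above about 50% at the single test dose, limit read from the data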;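 further: plate controls were DMSO with enzyme for no effect and no enzyme buffer wells for full effect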
SENP8 block-1: SENP8 protease inhibitors, primary screen, biochemical, luminescence. Sentrin-specific protease 8 (Homo sapiens), Q96LD8. purified SENP8, Z-RLRGG-aminoluciferin cleavage. inhibition, % at 10 µM. 330,000 compounds, 1.2% hits. AID 2540, 2010; in the data active means inhibition above about 50%
Target sequence (Q96LD8 whole entry, looked up): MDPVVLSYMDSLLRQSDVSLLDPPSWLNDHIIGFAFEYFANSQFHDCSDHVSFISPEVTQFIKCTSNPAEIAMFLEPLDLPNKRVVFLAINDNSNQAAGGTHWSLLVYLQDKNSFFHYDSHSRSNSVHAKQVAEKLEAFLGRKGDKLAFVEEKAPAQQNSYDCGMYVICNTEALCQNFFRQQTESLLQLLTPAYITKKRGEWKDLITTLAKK
SENP6 block: SENP6 protease inhibitors, primary screen, biochemical, luminescence, uHTS. 330,000 compounds, 1.8% hits. Recombinant SENP6 catalytic domain, aminoluciferin luminescence. inhibition, % at 10 µM. AID 2599, 2010;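 active means inhibition above about 50% at the single tested dose, limit read from the data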;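 further: plate controls were DMSO wells with enzyme for no effect and DMSO wells lacking enzyme for full effect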
SENP8 block-2: human SENP8 protease inhibitors, primary screen, biochemical, fluorescence, Nedd8 protein substrate, uHTS; Sentrin-specific protease 8 (Homo sapiens), Q96LD8; recombinant SENP8; inhibition, % at 20 µM; 360,000 compounds, 0.64% hits; AID 602440, 2012; in the data active means inhibition mostly above about 40%, no sharp cut-off; inactive means mostly below about 27%
SENP8 confirm: SENP8 protease inhibitors, retest, confirmation, biochemical, luminescence, single concentration; Recombinant SENP8, Z-RLRGG-aminoluciferin luminescence, 60 min; shares compounds with SENP7 inh; inhibition, % at 12.5 µM; 6,200 compounds, 40% hits;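 active means mean inhibition across replicates above about 50%, limit read from the data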
SENP6 conf: SENP6 protease inhibitors, confirmation, biochemical, luminescence, single concentration | shares compounds with SENP7 inh | recombinant SENP6, Z-RLRGG-aminoluciferin luminescence | 6,200 compounds, 58% hits | inhibition, % at 12.5 µM | AID 488915, 2010
SENP7 confirm: SENP7 protease inhibitors, retest, confirmation, biochemical, luminescence, single concentration | shares compounds with SENP7 inh | 6,200 compounds, 69% hits | recombinant SENP7, Z-RLRGG-aminoluciferin luminescence, 40 min | AID 488917, 2010 | inhibition, % at 12.5 µM
Casp3 select: caspase-3 protease inhibitors, confirmation, selectivity assay for SENP inhibitor project, biochemical, single concentration; shares compounds with SENP7 inh; purified caspase-3, Z-DEVD-aminoluciferin luminescence, 60 min; inhibition, % at 12.5 µM; 6,200 compounds, 60% hits;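 active means mean inhibition above about 50%, limit read from the data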;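 further: plate controls were enzyme with DMSO for no effect and wells without caspase-3 for full effect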
Target sequence (P42574 28-227 limits assumed): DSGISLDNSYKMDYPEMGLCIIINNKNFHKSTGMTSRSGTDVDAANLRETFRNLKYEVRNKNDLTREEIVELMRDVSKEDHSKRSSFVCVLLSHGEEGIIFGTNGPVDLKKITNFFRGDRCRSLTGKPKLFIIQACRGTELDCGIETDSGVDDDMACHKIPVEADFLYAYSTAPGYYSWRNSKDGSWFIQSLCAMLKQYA
Luc interf: interferes with luciferase luminescence in SENP counter-screen. inhibition, % at 12.5 µM. Pre-incubated SENP8/Z-RLRGG-aminoluciferin, luciferase luminescence interference. shares compounds with SENP7 inh. 6,200 compounds, 39% hits;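 active means mean inhibition above about 50% when retested at one dose, limit read from the data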;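 further: plate controls were DMSO wells with completed reaction for no effect and substrate without enzyme for full effect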
Active calls of the source: *; · = not tested or not shown. In the library only some 2.6% were active in any assay of this set; here they are far more common.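 How the source made its calls, unless noted: active means mean inhibition above about 50% in the one-dose retest (limit read from the data); inactive means the rest.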

SMILES	SENP1 FRET inh	Platelet DG rel	SENP7 inh	SENP8 block-1	SENP6 block	SENP8 block-2	SENP8 confirm	SENP6 conf	SENP7 confirm	Casp3 select	Luc interf
Fc1ccc(NC(=S)Nc2cccc3ccccc23)cc1F	-8.1	46.1	20.5	48.2	62.4*	-388.0	10.7	5.9	15.5	10.9	9.4
Cc1cn([C@H]2C[C@H](O)[C@@H](/C=C/C(=O)NCc3cccc4ccccc34)O2)c(=O)[nH]c1=O	-1.5	·	·	·	·	11.7	·	·	·	·	·
O=C(Cn1cc([N+](=O)[O-])cn1)NCc1ccccc1	-4.0	0.6	1.0	-1.4	8.6	9.3	·	·	·	·	·
O=C(Nc1ccccc1F)c1csc(COCCO)n1	2.2	·	·	·	·	16.8	·	·	·	·	·
Cn1c(C(=O)Nc2ccc3c(c2)OCO3)cc2sccc21	4.0	-0.9	63.3*	46.4	70.8*	-22.9	59.0*	60.6*	87.5*	47.4	44.0
COc1ccc(C(=O)c2nccc3cc(OC)c(OC)cc23)cc1OC	24.2	·	92.0*	95.1*	88.8*	65.0*	86.2*	92.3*	81.0*	48.8	2.4
O=C(Nc1ccc2ccccc2n1)Nc1ccccc1F	-1.2	-7.3	5.2	-2.4	-8.6	14.4	·	·	·	·	·
O=C(CCN1C(=O)/C(=C/c2ccc3c(c2)OCO3)SC1=S)Nc1ccc(C(=O)O)cc1	-38.6	31.8	1.1	39.9	14.3	19.2	·	·	·	·	·
Cn1c(O)c(N=Nc2nc(-c3ccccc3)cs2)c2ccccc21	45.9*	-1.0	58.8*	3.9	16.2	29.5	1.4	3.9	-5.8	3.5	-5.4
CCOc1ccc(/C(C)=N\NC(=O)Cc2ccccc2)cc1	-0.6	-1.4	-5.2	7.5	96.3*	29.3	-2.0	-10.9	-6.2	-3.7	-8.5
Cc1ccc(C(=O)Nc2ccc3c(c2)OCCO3)cc1	-0.6	8.9	82.0*	72.4*	73.5*	3.4	5.4	75.6*	93.7*	87.1*	79.0*
CC1CCN(C(=O)c2ccc(-c3ccccc3Cl)o2)CC1	-0.5	0.3	42.1	49.5	72.0*	6.0	65.9*	65.7*	81.5*	50.6*	64.7*
Cc1coc2cc3oc(=O)c(CCC(=O)N4C[C@H]5C[C@@H](C4)c4cccc(=O)n4C5)c(C)c3cc12	0.3	0.3	15.9	-11.1	-18.6	-226.3	·	·	·	·	·
Cc1cc(C(=O)N/N=C2\CC(=O)c3ccccc32)c(C)n1-c1ccc(F)cc1	4.0	1.4	21.4	39.8	73.2*	79.1*	26.7	49.7	40.1	50.7*	11.8
S=C(Nc1cccnc1)Nc1cccc2cnccc12	-1.1	7.8	85.5*	91.6*	94.5*	-54.9	20.5	48.2	28.4	4.4	-1.1
CN1/C(=C\C(=O)c2cccs2)Sc2ccccc21	-16.1	-5.1	-4.1	81.7*	85.7*	-497.3	90.6*	89.9*	100.1*	92.1*	91.7*
COc1ccc(C(C)(O)c2nc(-c3ccc(N(C)C)cc3)cs2)cc1 (stereo not drawn)	-1.4	·	·	·	·	-4.2	·	·	·	·	·
CCOc1ccc(-c2nnc(-c3cccs3)o2)cc1OCC	-0.2	-1.5	-12.5	-7.1	-32.7	-300.8	·	·	·	·	·
COc1ccc(/C=N/Nc2cc(N3CCCC3)nc(N3CCCC3)n2)cc1	-7.5	-0.3	38.2	13.5	51.6*	-15.3	16.2	51.1*	33.9	4.5	3.2
CC(C)[C@H](NC(=O)c1c(F)cccc1F)C(=O)N1CCN(c2ccc(F)cc2)CC1	-2.2	-4.7	-5.2	-14.3	-3.2	13.0	·	·	·	·	·
COc1ccc(-c2nc(C#N)c(NCCCN(C)C)o2)cc1OC	-1.9	12.9	5.1	-4.2	-23.0	-296.3	·	·	·	·	·
COc1ccccc1N1CCN(/N=C/c2ccc(Cl)c([N+](=O)[O-])c2)CC1	2.4	10.9	3.0	-27.3	6.9	19.4	·	·	·	·	·
CC(C)COc1ccc(-c2nnc(-c3ccncc3)o2)cc1	2.0	8.5	56.6*	26.9	65.7*	-315.7	25.0	31.4	41.4	46.5	30.0
COc1cccc(-c2nc3ccccc3s2)c1	5.5	11.0	96.4*	95.2*	92.3*	-13.8	96.5*	98.5*	102.4*	95.2*	94.6*
c1ccc2[nH]c(-c3ccc4c(c3)OCO4)nc2c1	-0.1	73.1*	96.9*	93.0*	95.8*	-134.4	95.7*	96.6*	101.7*	97.3*	96.4*
SMILES	SENP1 FRET inh	Platelet DG rel	SENP7 inh	SENP8 block-1	SENP6 block	SENP8 block-2	SENP8 confirm	SENP6 conf	SENP7 confirm	Casp3 select	Luc interf
N#Cc1ccc(Cl)cc1NC(=O)COC(=O)c1cccc(S(=O)(=O)N2CCOCC2)c1	2.8	·	-16.4	-17.1	-18.7	-9.7	·	·	·	·	·
CCc1ccc2oc(-c3cccc(N)c3)nc2c1	-2.5	5.8	98.1*	95.3*	95.6*	-283.8	41.7	97.5*	101.7*	93.5*	95.8*
CN(C)c1ccc(/C=N/n2ncc3ccccc32)cc1	-17.3	7.1	2.2	67.7*	76.5*	-252.5	-5.0	85.4*	96.9*	70.1*	42.9
COc1ccc(-c2nnc(-c3cccs3)o2)cc1OC	2.1	9.8	68.3*	44.5	62.8*	-317.9	58.3*	56.5*	85.5*	81.4*	20.4
CC(=O)N(C(C)=O)c1nc(-c2ccccc2)cn1/N=C/c1cccc([N+](=O)[O-])c1	1.1	24.8	3.8	0.8	-8.5	5.9	·	·	·	·	·
COc1ccc(Br)cc1/C=N/n1nnnc1N	2.9	-3.6	1.1	0.7	5.3	-36.4	·	·	·	·	·

Source: PubChem BioAssay (several laboratories)
